Key:
[1] = system: Murid betaherpesvirus 1; test: Antiviral activity against MCMV infected in BALB/c mouse assessed as decrease in virus-induced mortality at 50 mg/kg, po qd for 5 days administered 48 hrs after viral infection (reference value: 100%); format: functional; parameters: scale not given: the % may be the effect or the level left
Outline: (§1)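 Female BALB/c mice (3 weeks, 15/group) were inoculated ip with MCMV Smith at about LD90. Oral dosing of 0.2 mL in 0.4% CMC ran once daily for 5 days, starting 24 or 48 h post-inoculation. Mice were observed daily for 21 days. Mortality was compared with CMC placebo by Fisher's exact test.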

[2] = system: Murid betaherpesvirus 1; test: Antiviral activity against MCMV infected in BALB/c mouse assessed as decrease in virus-induced mortality at 5.6 mg/kg, po qd for 5 days administered 48 hrs after viral infection (reference value: 100%); format: functional; parameters: scale not given: the % may be the effect or the level left; outline: as §1
[3] = system: Murid betaherpesvirus 1; test: Antiviral activity against MCMV infected in BALB/c mouse assessed as decrease in virus-induced mortality at 5.6 mg/kg, po qd for 5 days administered 24 hrs after viral infection (reference value: 67%); format: functional; parameters: scale not given: the % may be the effect or the level left; outline: as §1
[4] = system: Mus musculus; test: Toxicity in BALB/c mouse assessed as ruffled coat appearance at 5.6 mg/kg, po qd for 5 days relative to control; format: organism-based; parameters: dose 5.6 mg/kg, route oral; conditions: in vivo, 120 h
Outline: (§2)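 Uninfected female BALB/c mice, 3 weeks old, in groups of 5. Compound suspended in 0.4% carboxymethylcellulose and given orally in 0.2 mL once daily for 5 days at 50, 16.7 or 5.6 mg/kg. Mean group body weight tracked over days 1–5 plus day 6 recovery. Clinical signs (ruffled coat, behaviour) were observed. Comparison was with vehicle-treated or untreated mice.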

[5] = system: Human betaherpesvirus 5; test: Antiviral activity against HCMV Toledo infected in human thymus/liver tissue xenografted in SCID mouse assessed as mean log10 genome equivalents/animal at 6.25 mg/kg, po qd for 14 days by RT-PCR analysis (reference value: 3.50 +/- 0.878); format: functional, strain Toledo
[6] = Prodrug activation assessed as cyclopropavir formation in presence of cow milk xanthine oxidase; conditions: cattle
Outline: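 Cow-milk xanthine oxidase, 0.4 units, acting on 0.07 mM substrate in 0.05 M Na2HPO4, pH 7.5, at room temperature. Conversion followed continuously at 304 nm. UV spectra were taken before enzyme addition (T = 0) and at 720 min and matched against authentic parent and product.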

[7] = system: Murid betaherpesvirus 1; test: Antiviral activity against MCMV infected in BALB/c mouse assessed as decrease in virus-induced mortality at 50 mg/kg, po qd for 5 days administered 24 hrs after viral infection (reference value: 67%); format: functional; parameters: scale not given: the % may be the effect or the level left; outline: as §1
[8] = system: Human alphaherpesvirus 3; test: Antiviral activity against VZV infected in HFF assessed as reduction in virus induced cytopathic effect; format: functional, organism-based
[9] = system: Human betaherpesvirus 5; test: Antiviral activity against HCMV Toledo infected in human thymus/liver tissue xenografted in SCID mouse assessed as decrease in viral infection at 12.5 mg/kg, po qd for 14 days by RT-PCR analysis (reference value: 92%); format: functional, strain Toledo; parameters: scale not given: the % may be the effect or the level left
[10] = system: Murid betaherpesvirus 1; test: Antiviral activity against MCMV infected in BALB/c mouse assessed as decrease in virus-induced mortality at 16.7 mg/kg, po qd for 5 days administered 24 hrs after viral infection (reference value: 67%); format: functional; parameters: scale not given: the % may be the effect or the level left; outline: as §1
[11] = Cytotoxicity against HFF; format: cell-based; conditions: human, HFF cells
[12] = system: Human betaherpesvirus 5; test: Antiviral activity against HCMV Towne infected in HFF by plaque reduction assay; format: functional, organism-based; conditions: Human betaherpesvirus 5, Towne
Outline: (§3)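 HCMV work used human foreskin fibroblasts as primary cultures, propagated in MEM with 10% FBS and L-glutamine, with or without antibiotics.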

[13] = system: Mus musculus; test: Toxicity in BALB/c mouse assessed as changes in behavior at 16.7 mg/kg, po qd for 5 days relative to control; format: organism-based; parameters: dose 16.7 mg/kg, route oral; conditions: in vivo, 120 h; outline: as §2
[14] = system: Mus musculus; test: Toxicity in BALB/c mouse assessed as ruffled coat appearance at 50 mg/kg, po qd for 5 days relative to control; format: organism-based; parameters: dose 50 mg/kg, route oral; conditions: in vivo, 120 h; outline: as §2
[15] = system: Human betaherpesvirus 5; test: Antiviral activity against HCMV Toledo infected in human thymus/liver tissue xenografted in SCID mouse assessed as mean log10 genome equivalents/animal at 12.5 mg/kg, po qd for 28 days by RT-PCR analysis (reference value: 3.73 +/- 0.784); format: functional, strain Toledo
[16] = system: Human betaherpesvirus 5; test: Antiviral activity against HCMV Toledo infected in human thymus/liver tissue xenografted in SCID mouse assessed as mean log10 genome equivalents/animal at 6.25 mg/kg, po qd for 28 days measured on day 35 by RT-PCR analysis (reference value: 3.28 +/- 1.422); format: functional, strain Toledo
[17] = system: Murid betaherpesvirus 1; test: Antiviral activity against MCMV infected in BALB/c mouse assessed as decrease in virus-induced mean day of death at 16.7 mg/kg, po qd for 5 days administered 48 hrs after viral infection (reference value: 5.1 +/- 0.9 days); format: functional
[18] = system: Human betaherpesvirus 5; test: Antiviral activity against HCMV AD169 infected in HFF assessed as reduction in virus induced cytopathic effect; format: functional, organism-based; conditions: Human betaherpesvirus 5, AD169; outline: as §3
[19] = system: Mus musculus; test: Toxicity in BALB/c mouse assessed as body weight loss at 16.7 mg/kg, po qd for 5 days relative to control; format: organism-based; parameters: dose 16.7 mg/kg, route oral; conditions: in vivo, 120 h; outline: as §2
[20] = system: Mus musculus; test: Toxicity in BALB/c mouse assessed as changes in behavior at 5.6 mg/kg, po qd for 5 days relative to control; format: organism-based; parameters: dose 5.6 mg/kg, route oral; conditions: in vivo, 120 h; outline: as §2
[21] = system: Human betaherpesvirus 5; test: Antiviral activity against HCMV Toledo infected in human thymus/liver tissue xenografted in SCID mouse assessed as decrease in viral infection at 12.5 mg/kg, po qd for 28 days by RT-PCR analysis (reference value: 92%); format: functional, strain Toledo; parameters: scale not given: the % may be the effect or the level left
[22] = system: Murid betaherpesvirus 1; test: Antiviral activity against MCMV infected in BALB/c mouse assessed as decrease in virus-induced mean day of death at 50 mg/kg, po qd for 5 days administered 24 hrs after viral infection (reference value: 4.9 +/- 0.7 days); format: functional
[23] = Cytotoxicity against human Akata cells; format: cell-based
[24] = system: Human betaherpesvirus 5; test: Antiviral activity against HCMV Toledo infected in human thymus/liver tissue xenografted in SCID mouse assessed as mean log10 genome equivalents/animal at 12.5 mg/kg, po qd for 28 days measured on day 35 by RT-PCR analysis (reference value: 3.28 +/- 1.422); format: functional, strain Toledo
[25] = system: Human betaherpesvirus 5; test: Antiviral activity against HCMV Toledo infected in human thymus/liver tissue xenografted in SCID mouse assessed as mean log10 genome equivalents/animal at 6.25 mg/kg, po qd for 28 days by RT-PCR analysis (reference value: 3.73 +/- 0.784); format: functional, strain Toledo
[26] = system: Human betaherpesvirus 5; test: Antiviral activity against HCMV Toledo infected in human thymus/liver tissue xenografted in SCID mouse assessed as mean log10 genome equivalents/animal at 6.25 mg/kg, po qd for 21 days by RT-PCR analysis (reference value: 3.82 +/- 1.24); format: functional, strain Toledo
[27] = system: Human betaherpesvirus 5; test: Antiviral activity against HCMV Toledo infected in human thymus/liver tissue xenografted in SCID mouse assessed as decrease in viral infection at 12.5 mg/kg, po qd for 21 days by RT-PCR analysis (reference value: 92%); format: functional, strain Toledo; parameters: scale not given: the % may be the effect or the level left
[28] = system: Human alphaherpesvirus 2; test: Antiviral activity against HSV2 infected in HFF assessed as reduction in virus induced cytopathic effect; format: functional, organism-based
[29] = system: Human betaherpesvirus 5; test: Antiviral activity against HCMV Toledo infected in human thymus/liver tissue xenografted in SCID mouse assessed as mean log10 genome equivalents/animal at 12.5 mg/kg, po qd for 21 days by RT-PCR analysis (reference value: 3.82 +/- 1.24); format: functional, strain Toledo

## Nc1ncc2ncn(/C=C3/CC3(CO)CO)c2n1
[1]
  Activity: 67%
[2]
  Activity: 0%
[3]
  Activity: 7%
[4]
  Activity: Non-toxic
[5]
  Activity: 3.9
[6]
  Drug metabolism: Active
[7]
  Activity: 47%
[8]
  EC50: > 300 µM
[9]
  Activity: 100%
[10]
  Activity: 0%
[11]
  CC50: > 100 µM
[12]
  EC50: > 100 µM
[13]
  Activity: Non-toxic
[14]
  Activity: Non-toxic
[15]
  Activity: 2.76
[16]
  Activity: 3.32
[17]
  Activity: 7 days
[18]
  EC50: > 300 µM
[19]
  Activity: Non-toxic
[20]
  Activity: Non-toxic
[21]
  Activity: 50%
[22]
  Activity: 8.3 days
[23]
  CC50: 71 µM
[24]
  Activity: 2.69
[25]
  Activity: 2.81
[26]
  Activity: 3.14
[27]
  Activity: 82%
[28]
  EC50: > 300 µM
[29]
  Activity: 2.94
